Reference: ChEMBL document CHEMBL5365542, “Difluoromethyl-1,3,4-oxadiazoles Are Selective, Mechanism-Based, and Essentially Irreversible Inhibitors of Histone Deacetylase 6” (J Med Chem, 2023)

Legend:
[1] = molecular target: Histone deacetylase 3/Nuclear receptor corepressor 2 (HDAC3/NCoR2) (Homo sapiens) (UniProt O15379+Q9Y618); test: Inhibition of C-terminal His-tagged human HDAC3 (1 to 428 residues)/N-terminal GST tagged human NcoR2 (395 to 489 residues) expressed in Sf9 insect cells using Z-Lys(Ac)-AMC as fluorogenic substrate at 10 uM preincubated for 60 mins followed by substrate addition and measured after 90 mins by microplate reader analysis relative to control; conditions: time 150.0 min
In short: (§1)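 Human recombinant enzyme was preincubated with 3-fold inhibitor dilutions for 60 min at 25 °C in Tris-HCl pH 8.0 buffer with BSA. ZMAL (75 μM solution) was then added, and the mix was incubated 90 min at 37 °C (max 1% DMSO). Trypsin was added for 30 min at 37 °C, and fluorescence was read at ex 355/em 460. Tested at least twice in duplicate.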

[2] = molecular target: T1, Protein deacetylase HDAC6 (Homo sapiens, UniProt Q9UBN7); test: Inhibition of N-terminal GST tagged human recombinant HDAC6 (1 to 1215 residues) expressed in Sf9 insect cells using Z-Lys(Ac)-AMC as fluorogenic substrate preincubated for 60 mins followed by substrate addition and measured after 90 mins by microplate reader analysis
T1 sequence (Q9UBN7 whole entry): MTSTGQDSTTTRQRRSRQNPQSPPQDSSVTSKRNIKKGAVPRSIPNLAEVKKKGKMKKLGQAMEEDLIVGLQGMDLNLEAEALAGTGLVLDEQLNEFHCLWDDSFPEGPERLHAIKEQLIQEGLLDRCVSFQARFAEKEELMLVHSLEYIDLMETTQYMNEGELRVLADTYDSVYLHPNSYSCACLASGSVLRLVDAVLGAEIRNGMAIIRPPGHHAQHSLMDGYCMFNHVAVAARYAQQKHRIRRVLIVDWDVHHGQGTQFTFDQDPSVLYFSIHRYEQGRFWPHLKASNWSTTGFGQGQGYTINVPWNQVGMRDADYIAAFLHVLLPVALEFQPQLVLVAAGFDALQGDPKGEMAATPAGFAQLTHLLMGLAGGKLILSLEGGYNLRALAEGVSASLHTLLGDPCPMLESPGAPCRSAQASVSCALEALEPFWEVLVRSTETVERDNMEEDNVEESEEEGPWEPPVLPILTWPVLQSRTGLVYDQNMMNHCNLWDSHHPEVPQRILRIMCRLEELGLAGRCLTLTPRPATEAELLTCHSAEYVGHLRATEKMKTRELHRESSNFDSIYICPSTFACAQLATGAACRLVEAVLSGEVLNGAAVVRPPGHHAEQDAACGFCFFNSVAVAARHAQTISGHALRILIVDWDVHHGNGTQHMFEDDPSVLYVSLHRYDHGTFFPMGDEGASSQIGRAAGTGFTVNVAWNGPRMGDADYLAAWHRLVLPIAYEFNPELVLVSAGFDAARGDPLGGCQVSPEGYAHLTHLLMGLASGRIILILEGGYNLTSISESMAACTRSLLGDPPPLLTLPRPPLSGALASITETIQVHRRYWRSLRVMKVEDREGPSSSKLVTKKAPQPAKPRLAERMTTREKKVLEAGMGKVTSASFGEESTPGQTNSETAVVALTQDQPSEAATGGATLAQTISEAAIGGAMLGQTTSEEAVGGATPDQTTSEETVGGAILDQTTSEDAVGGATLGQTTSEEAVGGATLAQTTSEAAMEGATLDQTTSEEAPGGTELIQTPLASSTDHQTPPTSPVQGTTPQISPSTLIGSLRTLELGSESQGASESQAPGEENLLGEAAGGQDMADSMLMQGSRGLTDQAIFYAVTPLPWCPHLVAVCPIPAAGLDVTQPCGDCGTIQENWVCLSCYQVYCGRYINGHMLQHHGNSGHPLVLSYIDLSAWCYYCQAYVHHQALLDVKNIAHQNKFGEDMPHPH

[3] = molecular target: Histone deacetylase 4 (Homo sapiens) (UniProt P56524); test: Inhibition of N-terminal GST-tagged/C-terminal His-tagged human HDAC4 (627 to 1084 residues) expressed in Sf9 insect cells using Boc-Lys(Tfa)-AMC as fluorogenic substrate at 10 uM preincubated for 60 mins followed by substrate addition and measured after 90 mins by microplate reader analysis relative to control; conditions: time 150.0 min
In short: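 Recombinant human HDAC4 was preincubated with inhibitor for 60 min at 25 °C in Tris-HCl pH 8.0/BSA buffer. Boc-Lys(Tfa)-AMC (42.86 μM solution) was then added for 90 min at 37 °C, followed by trypsin for 30 min at 37 °C. Fluorescence was read at ex 355/em 460. Tested at least twice in duplicate.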

[4] = molecular target: Histone deacetylase 2 (Homo sapiens) (UniProt Q92769); test: (§2) Inhibition of C-terminal 6His-tagged human recombinant HDAC2 (1 to 488 residues) expressed in Sf9 insect cells using Z-Lys(Ac)-AMC as fluorogenic substrate at 10 uM preincubated for 60 mins followed by substrate addition and measured after 90 mins by microplate reader analysis relative to control; conditions: time 150.0 min; in short: as §1
[5] = molecular target: Histone deacetylase 1 (Homo sapiens) (UniProt Q13547); test: as §2, with “6His/FLAG tagged” for “6His-tagged”, “HDAC1” for “HDAC2”, “482” for “488”, “residues) […]” for “residues)”; conditions: time 150.0 min; in short: as §1
[6] = molecular target: T2, Protein deacetylase HDAC6 (Homo sapiens) (UniProt Q9UBN7); test: Inhibition of N-terminal GST tagged human recombinant HDAC6 (1 to 1215 residues) expressed in Sf9 insect cells using Z-Lys(Ac)-AMC as fluorogenic substrate at 10 uM preincubated for 60 mins followed by substrate addition and measured after 90 mins by microplate reader analysis relative to control; conditions: time 150.0 min; in short: as §1
T2 sequence (whole entry): T1 sequence (Q9UBN7 whole entry)

Chain of Histone deacetylase 1 (Homo sapiens) (Q13547 whole entry, the tested form may be a part): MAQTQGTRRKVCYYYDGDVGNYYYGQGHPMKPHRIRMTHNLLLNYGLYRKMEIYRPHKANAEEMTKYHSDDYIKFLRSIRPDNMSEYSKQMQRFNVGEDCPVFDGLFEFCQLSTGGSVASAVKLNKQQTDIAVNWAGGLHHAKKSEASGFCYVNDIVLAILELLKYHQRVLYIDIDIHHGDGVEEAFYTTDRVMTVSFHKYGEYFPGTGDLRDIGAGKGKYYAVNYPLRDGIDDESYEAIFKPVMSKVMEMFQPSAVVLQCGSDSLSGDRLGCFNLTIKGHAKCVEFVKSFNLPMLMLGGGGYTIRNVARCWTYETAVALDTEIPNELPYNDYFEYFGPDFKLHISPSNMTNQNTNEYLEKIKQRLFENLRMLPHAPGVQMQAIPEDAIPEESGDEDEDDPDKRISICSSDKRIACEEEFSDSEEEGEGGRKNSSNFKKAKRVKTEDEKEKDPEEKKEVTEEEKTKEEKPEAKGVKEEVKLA
Chain of Histone deacetylase 2 (Homo sapiens) (Q92769 whole entry, the tested form may be a part): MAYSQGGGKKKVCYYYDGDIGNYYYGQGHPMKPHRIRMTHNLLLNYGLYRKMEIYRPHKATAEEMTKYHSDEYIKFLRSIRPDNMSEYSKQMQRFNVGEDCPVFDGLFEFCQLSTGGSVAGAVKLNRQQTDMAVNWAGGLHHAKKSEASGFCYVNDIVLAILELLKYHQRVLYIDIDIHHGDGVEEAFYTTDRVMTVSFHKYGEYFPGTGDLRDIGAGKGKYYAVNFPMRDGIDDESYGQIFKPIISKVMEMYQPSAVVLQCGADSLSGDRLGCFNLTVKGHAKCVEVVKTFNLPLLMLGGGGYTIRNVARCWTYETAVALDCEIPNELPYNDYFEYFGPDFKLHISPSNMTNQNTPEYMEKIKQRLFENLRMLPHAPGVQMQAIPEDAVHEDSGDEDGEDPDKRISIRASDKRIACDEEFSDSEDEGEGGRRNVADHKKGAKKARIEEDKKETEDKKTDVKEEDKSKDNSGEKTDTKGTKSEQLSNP
Chain of Histone deacetylase 4 (Homo sapiens) (P56524 whole entry, the tested form may be a part): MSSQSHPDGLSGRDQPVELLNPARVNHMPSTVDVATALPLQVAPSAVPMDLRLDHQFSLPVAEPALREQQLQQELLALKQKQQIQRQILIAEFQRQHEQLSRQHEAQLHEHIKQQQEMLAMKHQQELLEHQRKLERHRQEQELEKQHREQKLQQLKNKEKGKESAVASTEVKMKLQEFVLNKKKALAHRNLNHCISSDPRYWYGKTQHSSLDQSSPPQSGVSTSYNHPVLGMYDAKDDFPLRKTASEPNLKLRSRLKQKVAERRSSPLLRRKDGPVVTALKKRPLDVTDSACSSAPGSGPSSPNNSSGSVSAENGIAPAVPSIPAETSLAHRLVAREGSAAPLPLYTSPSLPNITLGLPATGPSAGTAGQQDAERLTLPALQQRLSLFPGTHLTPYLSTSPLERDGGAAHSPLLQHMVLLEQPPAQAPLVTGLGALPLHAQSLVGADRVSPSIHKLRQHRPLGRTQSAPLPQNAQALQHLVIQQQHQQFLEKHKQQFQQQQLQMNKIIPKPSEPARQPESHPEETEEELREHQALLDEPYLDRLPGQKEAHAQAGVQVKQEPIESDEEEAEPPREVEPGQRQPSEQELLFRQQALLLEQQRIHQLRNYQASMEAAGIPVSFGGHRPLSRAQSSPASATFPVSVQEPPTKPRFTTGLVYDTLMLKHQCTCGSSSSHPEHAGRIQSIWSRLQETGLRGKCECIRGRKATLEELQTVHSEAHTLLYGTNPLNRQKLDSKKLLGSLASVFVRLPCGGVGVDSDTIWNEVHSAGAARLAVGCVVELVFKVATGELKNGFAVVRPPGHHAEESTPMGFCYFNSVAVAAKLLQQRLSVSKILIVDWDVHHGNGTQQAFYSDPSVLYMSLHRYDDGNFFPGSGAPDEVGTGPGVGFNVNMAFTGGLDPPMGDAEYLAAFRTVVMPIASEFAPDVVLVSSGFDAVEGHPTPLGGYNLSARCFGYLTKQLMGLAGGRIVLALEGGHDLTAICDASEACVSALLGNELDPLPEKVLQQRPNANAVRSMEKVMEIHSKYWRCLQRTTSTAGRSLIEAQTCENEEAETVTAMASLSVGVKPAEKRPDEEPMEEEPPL

inhibition [1] | IC50 [2] | inhibition [3] | inhibition [4] | inhibition [5] | inhibition [6] | Compound
< 15% |  | < 15% | < 15% | < 15% | 39% | Cc1ccc(-c2nnc(C(F)F)o2)cn1
 |  |  |  |  | 54% | FCc1nnc(-c2cnc(NCc3ccccc3)nc2)o1
< 15% |  | < 15% | < 15% | < 15% | 27% | CN(C)c1ccc(C(=O)N(CC(=O)NCc2ccccc2)Cc2ccc(-c3nnc(C(F)F)o3)cc2)cc1
< 15% |  | < 15% | < 15% | < 15% | < 15% | FC(F)c1nnc(-c2ccccc2)o1

Further lines, the compound ahead of its results:

Compound | inhibition [1] | IC50 [2] | inhibition [3] | inhibition [4] | inhibition [5] | inhibition [6]
COc1ccc(CNc2ncc(-c3nnc(C(F)F)o3)cn2)cc1 | < 15% | 337 nM | < 15% | < 15% | < 15% | 
CCCCN(Cc1ccc(-c2nnc(C(F)F)o2)cc1)C(=O)c1ccccc1 | < 15% |  | < 15% | < 15% | < 15% | 75%
Cc1nnc(-c2cnc(NCc3ccccc3)nc2)o1 |  |  |  |  |  | < 15%
O=C(NNC(=O)C(F)F)c1cnc(NCc2ccccc2)nc1 |  |  |  |  |  | < 15%
NNC(=O)c1cnc(NCc2ccccc2)nc1 |  |  |  |  |  | 30%
FC(F)c1nnc(-c2cncnc2)o1 | < 15% |  | < 15% | < 15% | < 15% | 56%
CCCCN(Cc1ccc(-c2nnc(C(F)F)o2)cc1)C(=O)Nc1ccccc1 | < 15% |  | < 15% | < 15% | < 15% | 76%
